Measurements as given in ChEMBL document CHEMBL3763021 (Eur J Med Chem, 2016).

Columns and labels:
[1] = Inhibition of Sonic-induced hedgehog signalling in mouse NIH3T3 cells after 48 hrs by Gli-luciferase reporter assay; type: cell-based; conditions: NIH3T3, 48 h
Procedure, shortened: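 NIH3T3 cells stably carrying a Gli-luciferase reporter were kept in DMEM with 10% FBS and 1 µg/mL puromycin, then seeded at 2×10^4 cells/well overnight at 37 °C. Compounds at 0.05–300 nM (8 concentrations) were added in medium with 0.5% FBS and 0.7 µg/mL Sonic Hh agonist, n=4 wells, for 48 h. Readout was the Firefly/Renilla luciferase ratio in lysates.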

[2] = Clearance in Sprague-Dawley rat at 5 mg/kg, po by LC/MS/MS analysis; type: ADME, organism-based; conditions: in vivo
Procedure, shortened: (§1)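 Male SD rats, 180–240 g, 3 per compound; single dose of 1 mg/kg iv or 5 mg/kg po, dosing volume 5 mL/kg. Blood was sampled from 2 min to 24 h and centrifuged at 4 °C. Plasma underwent protein precipitation, then LC/MS/MS in SRM mode with an internal standard. Parameters were derived by noncompartmental analysis.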

[3] = Antiproliferative activity against human BxPC3 cells after 72 hrs by CellTiter-Glo luminescent cell viability assay; type: functional, cell-based; conditions: BXPC-3, 72 h
Procedure, shortened: (§2)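 Cells were grown in DMEM with 10% FBS, seeded at a density suited to each line, and left 24 h at 37 °C. Compounds were prepared in DMSO, diluted in medium over a concentration series starting at 100 µM, and applied for 72 h. CellTiter-Glo reagent was added for 30 min at room temperature before reading luminescence. IC50 came from four-parameter curve fitting.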

[4] = Half life in Sprague-Dawley rat at 5 mg/kg, po by LC/MS/MS analysis; type: ADME, organism-based; conditions: in vivo; procedure, shortened: as §1
[5] = Mean resident time (0 to t) in Sprague-Dawley rat at 5 mg/kg, po by LC/MS/MS analysis; type: ADME, organism-based; conditions: in vivo; procedure, shortened: as §1
[6] = Cmax in Sprague-Dawley rat at 5 mg/kg, po by LC/MS/MS analysis; type: ADME, organism-based; set-up: dose 5 mg/kg, route oral; conditions: in vivo; procedure, shortened: as §1
LS174T [7] = assay: Antitumor activity against human LS174T cells xenografted in BALB/C mouse assessed as tumor weight inhibition at 75 mg/kg, bid administered for 10 days measured twice per week; type: functional; conditions: 240 h, read-out: TGI
Procedure, shortened: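 Male BALB/c nude mice, 18–20 g, kept under SPF conditions. LS-174T cells at 2.5×10^7 cells/mL were injected s.c. into the right flank, and tumors were grown to about 100 mm3. Mice were randomized, n=6 treated and n=9 vehicle. Oral dosing ran qd or bid for 10 days; vehicle controls got the same volume of solvent. Tumor volume = length×width²/2, measured twice weekly. IR = (control − treated)/control for tumor weight or volume at day 10.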

[8] = Oral bioavailability in Sprague-Dawley rat at 5 mg/kg; type: ADME, organism-based; conditions: in vivo; procedure, shortened: as §1
[9] = AUC (0 to t) in Sprague-Dawley rat at 5 mg/kg, po by LC/MS/MS analysis; type: ADME, organism-based; conditions: in vivo; procedure, shortened: as §1
[10] = Antiproliferative activity against human PC3 cells after 72 hrs by CellTiter-Glo luminescent cell viability assay; type: functional, cell-based; conditions: PC-3, 72 h; procedure, shortened: as §2
Mus musculus = assay: Toxicity in BALB/C mouse xenografted with human LS174T cells assessed as mortality at 75 mg/kg, bid administered for 10 days; type: organism-based; conditions: in vivo, 240 h
Procedure, shortened: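 Male BALB/C nude mice (18–20 g) kept under SPF conditions. LS-174T cells at 2.5×10^7 cells/mL injected subcutaneously into the right flank. Once tumors reached about 100 mm3, mice were randomized to groups of 6 (vehicle group n = 9) and dosed orally once or twice daily for 10 days. Controls received solvent. Body weight and tumor volume were measured twice weekly and deaths recorded.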

LS174T [11] = assay: Antiproliferative activity against human LS174T cells after 72 hrs by CellTiter-Glo luminescent cell viability assay; type: functional, cell-based; procedure, shortened: as §2
[12] = AUC (0 to t) in Sprague-Dawley rat at 1 mg/kg, iv by LC/MS/MS analysis; type: ADME, organism-based; conditions: in vivo
Procedure, shortened: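 Male SD rats, 3 per compound, 180–240 g, single iv dose at 1 mg/kg, dosing volume 5 mL/kg. Blood sampled at 2, 5, 15, 30 min and 1, 2, 4, 6, 8, 10, 24 h, then centrifuged at 4 °C. Plasma protein-precipitated and analysed by LC/MS/MS in SRM mode with internal standard. AUC(0-t) obtained by noncompartmental analysis.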

[13] = Cmax in Sprague-Dawley rat at 1 mg/kg, iv by LC/MS/MS analysis; type: ADME, organism-based; set-up: dose 1 mg/kg, route intravenous; conditions: in vivo; procedure, shortened: as §1
[14] = Apparent volume of distribution in Sprague-Dawley rat at 1 mg/kg, iv by LC/MS/MS analysis; conditions: in vivo
[15] = Half life in Sprague-Dawley rat at 1 mg/kg, iv by LC/MS/MS analysis; type: ADME, organism-based; conditions: in vivo; procedure, shortened: as §1
[16] = Clearance in Sprague-Dawley rat at 1 mg/kg, iv by LC/MS/MS analysis; type: ADME, organism-based; conditions: in vivo; procedure, shortened: as §1
[17] = Mean resident time (0 to t) in Sprague-Dawley rat at 1 mg/kg, iv by LC/MS/MS analysis; type: ADME, organism-based; conditions: in vivo; procedure, shortened: as §1

Question: Which IC50 [1] does the source give for `Cc1ccc(CN2CCCCC2)cc1NC(=O)c1ccc(Nc2nccc(-c3ccc(OC(F)(F)F)cc3)n2)cc1` here?
Answer: 2.68 nM

Question: Which IC50 [1] does the source give for `Cc1ccc(CN2CCCC2)cc1NC(=O)c1ccc(Nc2nccc(-c3ccc(OC(F)(F)F)cc3)n2)cc1` here?
Answer: 1.83 nM

Question: With `Cc1ccc(CN(C)C)cc1NC(=O)c1ccc(Nc2ncc(F)c(-c3ccc(OC(F)(F)F)cc3)n2)cc1` as the compound, how does the IC50 [1] read?
Answer: 3.19 nM

Question: Which IC50 [1] does the source give for `Cc1ccc(CN2CCCCC2)cc1NC(=O)c1ccc(Nc2ncc(F)c(-c3ccc(OC(F)(F)F)cc3)n2)cc1` here?
Answer: 3.12 nM

Question: For `CCN(CC)Cc1ccc(C)c(NC(=O)c2ccc(Nc3nccc(-c4ccc(OC(F)(F)F)cc4)n3)cc2)c1`, which IC50 [1] is on record?
Answer: 2.31 nM

Question: Which IC50 [1] does the source give for `Cc1ccc(CN2CCOCC2)cc1NC(=O)c1ccc(Nc2ncc(C3CC3)c(-c3ccc(OC(F)(F)F)cc3)n2)cc1` here?
Answer: 11.9 nM

Question: For `CS(=O)(=O)c1ccc(C(=O)Nc2ccc(Cl)c(-c3ccccn3)c2)c(Cl)c1` [VISMODEGIB], which IC50 [1] is on record?
Answer: 7.2 nM

Question: And the CL/F [2]?
Answer: 4.68 mL/min/kg

Question: What about the IC50 [3] of the same compound?
Answer: 48000 nM

Question: And the half-life [4]?
Answer: 2.46 h

Question: What about the MRT last [5] of the same compound?
Answer: 3.93 h

Question: What about the Cmax [6] of the same compound?
Answer: 3640 ng/mL

Question: And the inhibition in vivo at 75 mg/kg (LS174T [7])?
Answer: 11.8%

Question: And the bioavailability [8]?
Answer: > 100%

Question: What about the AUC(0-t) [9] of the same compound?
Answer: 22400 ng·h/mL

Question: And the IC50 [10]?
Answer: 66800 nM

Question: And the Activity (Mus musculus)?
Answer: Non-toxic

Question: And the IC50 (LS174T [11])?
Answer: 45800 nM

Question: For `CCN(CC)Cc1ccc(C)c(NC(=O)c2ccc(Nc3ncc(F)c(-c4ccc(OC(F)(F)F)cc4)n3)cc2)c1`, which IC50 [1] is on record?
Answer: 2.56 nM

Question: What does the source list for `O=C(Nc1cccc(CN2CCOCC2)c1)c1ccc(Nc2nccc(-c3ccc(OC(F)(F)F)cc3)n2)cc1`?
Answer: IC50 [1]: 0.56 nM; AUC(0-t) [12]: 769 ng·h/mL; Cmax [13]: 915 ng/mL; Vd [14]: 6.33 L/kg; half-life [15]: 3.59 h; clearance [16]: 21.5 mL/min/kg; MRT last [17]: 1.53 h
